The results in this text go back to ChEMBL document CHEMBL4017501, “Paralog Specificity Determines Subcellular Distribution, Action Mechanism, and Anticancer Activity of TRAP1 Inhibitors” (J Med Chem, 2017).

Activity calls are given as the source filed them. The rule behind the calls is not given here.

A short description of data set [1]: Cytotoxicity against human corneal cells assessed as reduction in cell viability at 5 to 20 uM after 24 hrs by MTT assay. The class given is cell-based. Summed up: (§1)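 Corneal cells kept in corneal medium; hepatocytes isolated from 8-week-old BALB/c mice and kept in M199/EBSS with 10% FBS. Cells given a range of drug concentrations for 24 h. MTT absorbance read at 595 nm and normalized to DMSO; two independent experiments in duplicate, mean ± SEM.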
For orientation: Formazan colour is commonly taken as a measure of viable cells.

Data set [2] has as its system PC-3. The experiment in a line: Induction of apoptosis in human PC3 cells assessed as early apoptotic cells at 20 uM after 24 hrs by Annexin V-FITC/propidium iodide staining based flow cytometry (reference value: 0.7%). The class given is functional.
Data set [3] concerns HeLa. The data set can be described thus: Induction of apoptosis in human HeLa cells assessed as late apoptotic cells at 20 uM after 24 hrs by Annexin V-FITC/propidium iodide staining based flow cytometry (reference value: 5.3%). The class given is functional.
For data set [4], the system named is PC-3. The experiment in a line: Induction of apoptosis in human PC3 cells assessed as necrotic cells at 20 uM after 24 hrs by Annexin V-FITC/propidium iodide staining based flow cytometry (reference value: 0.2%). Format: functional. A general note: Flow cytometry measures light scatter and fluorescence of single cells or particles in a stream.
In data set [5] the test system is HeLa. The experiment in a line: Induction of apoptosis in human HeLa cells assessed as early apoptotic cells at 20 uM after 24 hrs by Annexin V-FITC/propidium iodide staining based flow cytometry (reference value: 3.9%). Format: functional.
Data set [6] concerns Hepatocyte. The data set can be described thus: Cytotoxicity against mouse primary hepatocytes assessed as reduction in cell viability at 5 to 20 uM after 24 hrs by MTT assay. Format: cell-based. Summed up: as §1
For data set [7], the system named is HeLa. The experiment in a line: Induction of apoptosis in human HeLa cells assessed as live cells at 20 uM after 24 hrs by Annexin V-FITC/propidium iodide staining based flow cytometry (reference value: 90.1%). The class given is functional.
Data set [8] concerns PC-3. The data set can be described thus: Induction of apoptosis in human PC3 cells assessed as late apoptotic cells at 20 uM after 24 hrs by Annexin V-FITC/propidium iodide staining based flow cytometry (reference value: 1.5%). The class given is functional.
Data set [9] has as its system PC-3. The experiment in a line: Induction of apoptosis in human PC3 cells assessed as live cells at 20 uM after 24 hrs by Annexin V-FITC/propidium iodide staining based flow cytometry (reference value: 97.4%). The class given is functional.
Data set [10] has as its system HeLa. The data set can be described thus: Induction of apoptosis in human HeLa cells assessed as necrotic cells at 20 uM after 24 hrs by Annexin V-FITC/propidium iodide staining based flow cytometry (reference value: 0.7%). Format: functional.
Data set [11] addresses Heat shock protein HSP 90-alpha (Homo sapiens, UniProt P07900). The data set can be described thus: Inhibition of FITC3-labeled PU-H71 binding to recombinant HSP90alpha (unknown origin) after 24 hrs by fluorescence polarization assay. On the technique in general: Fluorescence polarisation rises when a labelled molecule tumbles more slowly, as on binding a larger partner.

The target in data set [12] is T1, Heat shock protein 75 kDa, mitochondrial (Homo sapiens, UniProt Q12931).
T1 sequence (Q12931 whole entry): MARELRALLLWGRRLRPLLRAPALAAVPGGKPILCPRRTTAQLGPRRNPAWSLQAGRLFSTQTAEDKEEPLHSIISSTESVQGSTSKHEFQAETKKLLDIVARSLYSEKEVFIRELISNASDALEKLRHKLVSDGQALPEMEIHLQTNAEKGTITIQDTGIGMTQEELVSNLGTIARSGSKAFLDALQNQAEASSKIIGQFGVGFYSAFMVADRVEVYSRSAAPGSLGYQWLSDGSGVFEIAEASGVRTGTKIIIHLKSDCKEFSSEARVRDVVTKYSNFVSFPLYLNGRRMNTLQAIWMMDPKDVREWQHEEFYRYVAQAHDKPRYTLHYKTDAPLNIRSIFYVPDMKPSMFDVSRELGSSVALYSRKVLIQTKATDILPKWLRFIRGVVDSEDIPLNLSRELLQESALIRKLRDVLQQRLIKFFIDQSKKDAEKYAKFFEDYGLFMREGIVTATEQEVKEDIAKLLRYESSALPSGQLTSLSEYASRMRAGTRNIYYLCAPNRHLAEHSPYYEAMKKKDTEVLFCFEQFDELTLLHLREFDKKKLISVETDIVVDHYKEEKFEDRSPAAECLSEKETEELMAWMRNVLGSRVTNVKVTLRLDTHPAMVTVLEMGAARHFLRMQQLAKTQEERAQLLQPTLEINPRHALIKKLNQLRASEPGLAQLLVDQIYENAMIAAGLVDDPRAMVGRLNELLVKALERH
The experiment in a line: Inhibition of FITC3-labeled PU-H71 binding to recombinant human N-terminal His6-tagged TRAP1 (60 to 561 residues) expressed in Escherichia coli BL21(DE3) after 24 hrs by fluorescence polarization assay. In a few lines: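 Recombinant TRAP1 (100 nM) incubated with 10 nM 1-FITC3 probe and varying inhibitor concentrations for 24 h at 4 °C. Buffer: PBS-type salts with 1 mM DTT, 2 mM MgCl2, 0.1 mg/mL BSA, 0.05% NP40, pH 7.3. Polarization (mP) scaled to maximum and minimum values; mean ± SEM of two independent experiments.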

Data set [13] deals with T2, Heat shock protein 75 kDa, mitochondrial (Homo sapiens) (UniProt Q12931).
T2 sequence (whole entry): T1 sequence (Q12931 whole entry)
The experiment in a line: Inhibition of TRAP1 in human HeLa cells assessed as induction of mitochondrial ROS production after 6 hrs by Mito-Sox staining based flow cytometry. The class given is cell-based. Summed up: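 HeLa cells given drug for 6 h, then stained with 200 nM Mito-SOX Red for 20 min at 37 °C. Cells washed with PBS, trypsinized, resuspended and analysed by flow cytometry for mitochondrial superoxide.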

Data set [14] addresses T2, Heat shock protein 75 kDa, mitochondrial (Homo sapiens). The experiment in a line: Inhibition of TRAP1 in human HeLa cells assessed as cytochrome c release at 20 uM after 4 hrs by Western blot method. The class given is cell-based. Summed up:
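HeLa cells treated at 20 μM for 4 h. Mitochondrial fractionation performed; cytoplasmic fraction probed for cytochrome c by Western blot.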

With `CCNC(=O)c1noc(-c2cc(C(C)C)c(O)cc2O)c1-c1ccc(CN2CCOCC2)cc1` [LUMINESPIB], the Activity result in data set [1] is given as “Toxic”; in data set [2], 0.7%; in data set [3], 8.6%; in data set [4], 0.9%; in [5], 7.5%; in data set [6], “Toxic”. For the same molecule, the Activity in data set [7] is recorded as 83%; in data set [8], 5%; in [9], 93.5%; in [10], 0.9%.
For orientation: IC50 means the concentration that gives 50% inhibition. As for `Nc1nc(Cl)c2cnc(Cc3ccc4c(c3)OCO4)n2n1`, the half-maximal inhibitory concentration (IC50) in data set [11] and in [12] was over 10000 nM throughout.
As to `COc1c(C)cnc(Cn2ncc3c(Cl)nc(N)nc32)c1C`, the IC50 in data set [11] is 97 nM; in data set [12] it was 138 nM.
For `COc1c(C)cnc(Cn2cnc3c(Cl)nc(N)nc32)c1C`, the inhibition result in data set [13] and in [14] was “inactive” in each case.
